Data published in ChEMBL document CHEMBL1250442, “Inhibiting gene expression at transcription start sites in chromosomal DNA with antigene RNAs” (Nat Chem Biol, 2005).
Active and inactive are the calls of the source. No cut-off for these calls is given here.

Key:
[1] = test system: T47D; assay: Effect of DNA methylation at (+362) CpG site near PR-B transcription start site (-9) in human T47D cells by sodium bisulfite sequencing analysis; format: functional, cell-based
How it was run: (§1)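 T47D cells grown in RPMI-1640 with 10% FBS, 0.5% NEAA, insulin and P/S at 37 °C, 5% CO2. They were plated at 80,000 cells/well 2 days before lipid transfection with 25 nM or 100 nM duplex, with medium changed at 24 h. Cells were harvested 5 days post-transfection. 100 ng bisulfite-treated DNA was PCR-amplified, and products were TA-cloned. 5–15 colonies per plate were sequenced.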

[2] = test system: T47D; assay: Effect of DNA methylation at (+267) CpG site near PR-B transcription start site (-9) in human T47D cells by sodium bisulfite sequencing analysis; format: functional, cell-based; how it was run: as §1
[3] = test system: T47D; assay: Inhibition of PR-B gene expression in human T47D cells by syber green assay; format: functional, cell-based
How it was run: (§2)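 T47D cells plated at 80,000/well without antibiotics two days before Oligofectamine transfection with agRNA duplex (25 or 100 nM final); medium changed at 24 h, harvest day 5 unless stated otherwise. TRIzol total RNA; PR mRNA by real-time PCR with SYBR Green: 50 °C 2 min, 95 °C 10 min, 40 cycles 95 °C 15 s/60 °C 1 min.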

[4] = test system: T47D; assay: Effect of DNA methylation at (+173) CpG site near PR-B transcription start site (-9) in human T47D cells by sodium bisulfite sequencing analysis; format: functional, cell-based; how it was run: as §1
[5] = test system: T47D; assay: Effect of DNA methylation at (+190) CpG site near PR-B transcription start site (-9) in human T47D cells by sodium bisulfite sequencing analysis; format: functional, cell-based; how it was run: as §1
[6] = test system: T47D; assay: Inhibition of PR-A gene expression in human T47D cells harboring inactive DNA methyltransferase-1 at 25 nM by syber green assay; format: functional, cell-based
[7] = test system: T47D; assay: Inhibition of PR-A gene expression in human T47D cells at 25 nM in presence of 4 uM of 5-aza-Dc
[8] = test system: T47D; assay: Inhibition of PR-A mRNA gene expression in human T47D cells at 100 nM by syber green assay; format: functional; how it was run: as §2
[9] = test system: T47D; assay: Cytotoxicity against human T47D cells assessed as effect on cellular morphology; format: cell-based
[10] = test system: T47D; assay: Effect of DNA methylation at (-46) CpG site near PR-B transcription start site (-9) in human T47D cells by sodium bisulfite sequencing analysis; format: functional, cell-based
How it was run: (§3)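 T47D cells (RPMI-1640, 10% FBS, NEAA, insulin; 37 °C, 5% CO2) transfected with agRNA duplexes via Oligofectamine, medium changed at 24 h. Genomic DNA bisulphite-treated, regions around AR and hPR-B start sites PCR-amplified (HotStarTaq, 100 ng treated DNA), gel-purified, TOPO TA cloned; 5–15 colonies per plate miniprepped and sequenced.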

[11] = test system: T47D; assay: Effect of DNA methylation at (+125) CpG site near PR-B transcription start site (-9) in human T47D cells by sodium bisulfite sequencing analysis; format: functional, cell-based; how it was run: as §1
[12] = test system: T47D; assay: Effect of DNA methylation at (+398) CpG site near PR-B transcription start site (-9) in human T47D cells by sodium bisulfite sequencing analysis; format: functional, cell-based; how it was run: as §1
[13] = test system: T47D; assay: Effect of DNA methylation at (+162) CpG site near PR-B transcription start site (-9) in human T47D cells by sodium bisulfite sequencing analysis; format: functional, cell-based; how it was run: as §1
[14] = test system: T47D; assay: Effect of DNA methylation at (+319) CpG site near PR-B transcription start site (-9) in human T47D cells by sodium bisulfite sequencing analysis; format: functional, cell-based; how it was run: as §1
[15] = test system: T47D; assay: Effect of DNA methylation at (+335) CpG site near PR-B transcription start site (-9) in human T47D cells by sodium bisulfite sequencing analysis; format: functional, cell-based; how it was run: as §1
[16] = test system: T47D; assay: Effect of DNA methylation at (+295) CpG site near PR-B transcription start site (-9) in human T47D cells by sodium bisulfite sequencing analysis; format: functional, cell-based; how it was run: as §1
[17] = test system: T47D; assay: Effect of DNA methylation at (+337) CpG site near PR-B transcription start site (-9) in human T47D cells by sodium bisulfite sequencing analysis; format: functional, cell-based; how it was run: as §1
[18] = test system: T47D; assay: Effect of DNA methylation at (+356) CpG site near PR-B transcription start site (-9) in human T47D cells by sodium bisulfite sequencing analysis; format: functional, cell-based; how it was run: as §1
[19] = test system: T47D; assay: Inhibition of PR-A gene expression in human T47D cells at 25 nM by syber green assay; format: functional; how it was run: as §2
[20] = test system: T47D; assay: Effect of DNA methylation at (+112) CpG site near PR-B transcription start site (-9) in human T47D cells by sodium bisulfite sequencing analysis; format: functional, cell-based; how it was run: as §1
[21] = test system: T47D; assay: Effect of DNA methylation at (-75) CpG site near PR-B transcription start site (-9) in human T47D cells by sodium bisulfite sequencing analysis; format: functional, cell-based; how it was run: as §3
[22] = test system: T47D; assay: Effect of DNA methylation at (-112) CpG site near PR-B transcription start site (-9) in human T47D cells by sodium bisulfite sequencing analysis; format: functional, cell-based; how it was run: as §3
[23] = test system: T47D; assay: Effect of DNA methylation at (+353) CpG site near PR-B transcription start site (-9) in human T47D cells by sodium bisulfite sequencing analysis; format: functional, cell-based; how it was run: as §1
[24] = test system: T47D; assay: Inhibition of PR-B gene expression in human T47D cells harboring inactive DNA methyltransferase-1 at 25 nM by syber green assay; format: functional, cell-based
[25] = test system: T47D; assay: Inhibition of PR-B gene expression in human T47D cells at 25 nM in presence of 4 uM of 5-aza-Dc
[26] = test system: T47D; assay: Inhibition of PR-B gene expression in human T47D cells at 25 nM by syber green assay; format: functional; how it was run: as §2
[27] = test system: T47D; assay: Effect of DNA methylation at (+216) CpG site near PR-B transcription start site (-9) in human T47D cells by sodium bisulfite sequencing analysis; format: functional, cell-based; how it was run: as §1
[28] = test system: T47D; assay: Effect of DNA methylation at (-23) CpG site near PR-B transcription start site (-9) in human T47D cells by sodium bisulfite sequencing analysis; format: functional, cell-based; how it was run: as §3
[29] = test system: T47D; assay: Effect of DNA methylation at (+45) CpG site near PR-B transcription start site (-9) in human T47D cells by sodium bisulfite sequencing analysis; format: functional, cell-based; how it was run: as §3
[30] = test system: T47D; assay: Effect of DNA methylation at (+107) CpG site near PR-B transcription start site (-9) in human T47D cells by sodium bisulfite sequencing analysis; format: functional, cell-based; how it was run: as §1
[31] = test system: T47D; assay: Effect of DNA methylation at (+166) CpG site near PR-B transcription start site (-9) in human T47D cells by sodium bisulfite sequencing analysis; format: functional, cell-based; how it was run: as §1
[32] = test system: T47D; assay: Inhibition of PR-A gene expression in human T47D cells by syber green assay; format: functional, cell-based; how it was run: as §2
[33] = test system: T47D; assay: Inhibition of PR-A gene expression in human T47D cells at 25 nM by syber green assay in presence of 10 nM estradiol; format: functional, cell-based
[34] = test system: T47D; assay: Inhibition of PR-B mRNA gene expression in human T47D cells at 100 nM by syber green assay; format: functional
How it was run: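 T47D cells in RPMI-1640 with 10% FBS, NEAA, insulin, 37 °C, 5% CO2. Plated two days before transfection without antibiotics. Oligofectamine-mediated duplex RNA transfection at 100 nM final, medium changed at 24 h, harvest five days post-transfection. Total RNA extracted with TRIzol. hPR mRNA quantified by SYBR Green qPCR: 50 °C 2 min, 95 °C 10 min, then 40 cycles of 95 °C 15 s / 60 °C 1 min.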

[35] = test system: T47D; assay: Effect of DNA methylation at (+41) CpG site near PR-B transcription start site (-9) in human T47D cells by sodium bisulfite sequencing analysis; format: functional, cell-based; how it was run: as §3
[36] = test system: T47D; assay: Effect of DNA methylation at (+149) CpG site near PR-B transcription start site (-9) in human T47D cells by sodium bisulfite sequencing analysis; format: functional, cell-based; how it was run: as §1
[37] = test system: T47D; assay: Effect of DNA methylation at (+225) CpG site near PR-B transcription start site (-9) in human T47D cells by sodium bisulfite sequencing analysis; format: functional, cell-based; how it was run: as §1
[38] = test system: T47D; assay: Inhibition of PR-B gene expression in human T47D cells at 25 nM by syber green assay in presence of 10 nM estradiol; format: functional, cell-based
[39] = test system: T47D; assay: Effect of DNA methylation at (+379) CpG site near PR-B transcription start site (-9) in human T47D cells by sodium bisulfite sequencing analysis; format: functional, cell-based; how it was run: as §1
[40] = test system: T47D; assay: Effect of DNA methylation at (+20) CpG site near PR-B transcription start site (-9) in human T47D cells by sodium bisulfite sequencing analysis; format: functional, cell-based; how it was run: as §1

Cc1cn(CC(=O)N(CCNC(=O)CN(CCNC(=O)CN(CCNC(=O)CN(CCNC(=O)CN(CCNC(=O)CN(CCNC(=O)CN(CCNC(=O)CN(CCNC(=O)CN(CCNC(=O)CN(CCNC(=O)CN(CCNC(=O)CN(CCNC(=O)CN(CCNC(=O)CN(CCNC(=O)CN(CCNC(=O)CN(CCNC(=O)CN(CCNC(=O)CN(CCNC(=O)CN(CCNC(=O)CN(CCNC(=O)CN)C(=O)Cn2ccc(=O)[nH]c2=O)C(=O)Cn2cnc3c(=O)[nH]c(N)nc32)C(=O)Cn2ccc(=O)[nH]c2=O)C(=O)Cn2ccc(N)nc2=O)C(=O)Cn2ccc(=O)[nH]c2=O)C(=O)Cn2cnc3c(=O)[nH]c(N)nc32)C(=O)Cn2cnc3c(=O)[nH]c(N)nc32)C(=O)Cn2ccc(N)nc2=O)C(=O)Cn2ccc(N)nc2=O)C(=O)Cn2cnc3c(N)ncnc32)C(=O)Cn2cnc3c(=O)[nH]c(N)nc32)C(=O)Cn2ccc(=O)[nH]c2=O)C(=O)Cn2ccc(N)nc2=O)C(=O)Cn2ccc(N)nc2=O)C(=O)Cn2cnc3c(N)ncnc32)C(=O)Cn2ccc(N)nc2=O)C(=O)Cn2cnc3c(N)ncnc32)C(=O)Cn2cnc3c(=O)[nH]c(N)nc32)C(=O)Cn2ccc(N)nc2=O)CC(=O)NCCN(CC(=O)NCC(=O)O)C(=O)Cn2cc(C)c(=O)[nH]c2=O)c(=O)[nH]c1=O
Activity [1]: inactive
Activity [2]: inactive
IC50 [3]: 2.5 nM
Activity [4]: inactive
Activity [5]: inactive
inhibition [6]: Active
inhibition [7]: Active
inhibition at 0.1 µM [8]: 95%
Activity [9]: Non-toxic
Activity [10]: inactive
Activity [11]: inactive
Activity [12]: inactive
Activity [13]: inactive
Activity [14]: inactive
Activity [15]: inactive
Activity [16]: inactive
Activity [17]: inactive
Activity [18]: inactive
inhibition at 0.025 µM [19]: 79%
Activity [20]: inactive
Activity [21]: inactive
Activity [22]: inactive
Activity [23]: inactive
inhibition [24]: Active
inhibition [25]: Active
inhibition at 0.025 µM [26]: 88%
Activity [27]: inactive
Activity [28]: inactive
Activity [29]: inactive
Activity [30]: inactive
Activity [31]: inactive
IC50 [32]: 2.5 nM
inhibition [33]: Active
inhibition at 0.1 µM [34]: 100%
Activity [35]: inactive
Activity [36]: inactive
Activity [37]: inactive
inhibition [38]: Active
Activity [39]: inactive
Activity [40]: inactive
